Results published in PubChem BioAssay AID624466 (The Scripps Research Institute Molecular Screening Center, 2012).
Hit rate of the full screen: of about 360,000 compounds, about 5,400 (1.5%) were called active.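 How the source made its calls: active means inhibition above a per-plate cutoff, the mean inhibition of test compounds on that plate plus 3 SD (cut at about 49% in these data); inactive means the rest.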 The sample as a whole holds a higher share of actives than the screen did.

Each compound was assayed against Trace amine-associated receptor 1 (Homo sapiens) (UniProt Q96RJ0) (assay: human TAAR1 antagonists, primary screen, Fluo-8 calcium fluorescence, CHO RD-HGA16 cells (AID 624466;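 further: 0% = DMSO plus EC80 beta-PEA response and 100% = DMSO alone without agonist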)). Conditions: CHO RD-HGA16 TAAR1, Fluo-8 calcium fluorescence, antagonist; at 3 µM; hits give high values.
Sequence of Trace amine-associated receptor 1 (Homo sapiens) (Q96RJ0 whole entry, looked up): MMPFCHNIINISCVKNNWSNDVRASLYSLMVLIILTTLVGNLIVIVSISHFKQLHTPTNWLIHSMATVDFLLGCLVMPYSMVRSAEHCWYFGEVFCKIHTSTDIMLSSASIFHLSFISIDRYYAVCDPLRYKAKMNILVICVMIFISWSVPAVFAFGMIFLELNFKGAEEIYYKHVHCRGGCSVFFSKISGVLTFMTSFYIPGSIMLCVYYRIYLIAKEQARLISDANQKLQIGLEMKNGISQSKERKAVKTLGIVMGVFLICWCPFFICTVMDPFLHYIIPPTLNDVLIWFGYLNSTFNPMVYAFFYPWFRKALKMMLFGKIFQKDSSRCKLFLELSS
Summary of the method: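 test system = CHO RD-HGA16 cells bearing hTAAR1 | replication = singlicate | controls = DMSO-only wells and EC80 β-PEA-stimulated wells | reagent = EC80 β-phenethylamine stimulus | read-out basis = percent inhibition of PEA-evoked calcium signal, max/basal emission ratio | schedule = seeding 17-24 h prior, 75-min 37 °C, 30-min RT dye loading | signal = kinetic Fluo-8 calcium fluorescence measurement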

Row | SMILES | inhibition
1 | COc1ccc(CNC(=O)CN(Cc2ccccc2Cl)C(=O)c2csnn2)cc1 | 10.7% (inactive)
2 | CCOC(=O)Cn1c2c(n(-c3ccc(F)cc3)c1=O)C=C(c1ccccc1)[C@@H](C)C(C(=O)N(C)C1CCCCC1)=C2 | -25% (inactive)
3 | O=c1[nH]c(CSc2ncc(-c3ccc(F)cc3)n2Cc2ccco2)nc2ccccc12 | 67.8% (active)
4 | Cc1cccc(N(C(=O)c2csnn2)C(C(=O)NCc2ccccc2)c2ccncc2)c1 (stereo not drawn) | -12.4% (inactive)
5 | Cc1noc(C)c1S(=O)(=O)N(CC(=O)NCc1ccc(Cl)cc1)c1ccc2c(c1)OCO2 | -0.54% (inactive)
6 | CC1CCCN(C(C(=O)Nc2ccc(C(C)C)cc2)c2ccc3c(c2)OCO3)C1 (stereo not drawn) | -12.3% (inactive)
7 | Cc1ccsc1C(=O)NNC(=O)COc1ccc(Br)cc1 | -10.4% (inactive)
8 | CC(=O)N1C[C@@H](CO)[C@@H](N(C)C(=O)C(C)(C)C)C[C@H]1c1ccccc1Br | -17.9% (inactive)
9 | COc1ccc(NC(=O)c2cc(-c3cc(OC)c(OC)c(OC)c3)nc3ccccc23)c(OC)c1 | 3.05% (inactive)
10 | Cc1ccc(C)c(OCCC(=O)OCC(=O)NC(=O)NCc2ccccc2)c1 | -20.1% (inactive)
11 | COc1cccc(CC(=O)N2CCN(C(=O)C(=O)c3cccc(C(F)(F)F)c3)CC2)c1 | 15.5% (inactive)
12 | CN(C(=O)CN1C(=O)NC(C)(CCc2ccccc2)C1=O)c1ccccc1 (stereo not drawn) | 9.09% (inactive)
13 | COc1ccc(N(CC(=O)N/N=C/c2cccc3c2OCCO3)S(=O)(=O)c2ccc(NC(C)=O)cc2)cc1 | 29.3% (inactive)
14 | COC(=O)[C@]12C[C@H](CC(=O)NCc3ccccc3)C(=O)N(CCC3=CCCCC3)C1=C[C@H](C(C)(C)C)O[C@@H]2C | -44.8% (inactive)
15 | CCCc1nc2ccccc2n1C(C)C(=O)NC(C)(C)C (stereo not drawn) | -0.35% (inactive)
16 | COc1cc(OC)cc(C(=O)OCC(=O)Nc2sccc2C(N)=O)c1 | 63% (active)
17 | COc1cccc(NC(=O)Nc2ccc(F)cc2)c1 | 14.5% (inactive)
18 | CN(C)S(=O)(=O)c1cccc(NC(=O)COC(=O)c2cc(=O)[nH]c(=O)[nH]2)c1 | -12.5% (inactive)
19 | CCc1nnc(NC(=O)CSc2nnnn2-c2cccc(C(C)=O)c2)s1 | -22.1% (inactive)
20 | CC(=O)c1ccc(N2CCN(C(=O)c3ccc4nc[nH]c4c3)CC2)cc1 | -29.8% (inactive)
21 | COC(=O)[C@]12C[C@H](CC(=O)NCCc3ccccc3OC)C(=O)N(Cc3ccccc3)C1=C[C@H](C(C)C)O[C@@H]2C1CC1 | -27.5% (inactive)
22 | Cn1c(-c2ccc(F)cc2)cnc1SCC(=O)NCc1ccco1 | -3.37% (inactive)

Row | SMILES | inhibition
23 | Cc1ccc(Cc2c(-c3ccc(Cl)cc3)nc3c4ccccc4ccn23)cc1 | -7.64% (inactive)
24 | Cc1cccc(NC(=O)C2CCN(S(=O)(=O)c3cccc4cccnc34)CC2)c1 | 32.8% (inactive)
25 | CC(=O)c1ccc(NC(=O)c2cc(-c3cccs3)on2)cc1 | 5.25% (inactive)
26 | Cc1ccc2oc(=O)ccc2c1 | 2.03% (inactive)
27 | COC(=O)[C@]12C[C@H](CC(=O)NCc3ccc(C)o3)C(=O)N(CCC3=CCCCC3)C1=C[C@H](C(C)(C)C)O[C@@H]2C | -24.7% (inactive)
28 | N#Cc1ccc(C(C(=O)NCc2ccccc2)n2c(=O)c(-c3ccco3)nc3ccccc32)cc1 (stereo not drawn) | -2.89% (inactive)
29 | O=C1[C@@H](c2ccccc2)[C@@H](c2ccccc2)N1c1ccccc1 | -22.7% (inactive)
30 | NS(=O)(=O)c1ccc(NC(=O)COC(=O)c2c3c(nc4ccccc24)/C(=C\c2ccc4c(c2)OCO4)CCC3)cc1 | 6.15% (inactive)
31 | O=C(CC[C@H]1O[C@@H](n2ccc(=O)[nH]c2=O)[C@H](O)[C@@H]1O)N[C@H](Cc1ccccc1)C(=O)NCCCN1CCCC1=O | -13.5% (inactive)
32 | O=C(N[C@H]1CC[C@H](CC(=O)N2CCCCC2)O[C@@H]1CO)c1cccc(F)c1 | 4.76% (inactive)
33 | CCNS(=O)(=O)c1ccc(CCC(=O)N2CCN(c3cc(Cl)ccc3C)CC2)cc1 | 65.9% (active)
34 | C#CCN([C@@H](C)C(=O)OCC)S(=O)(=O)c1ccc(Br)cc1F | 15% (inactive)
35 | O=C(COC(=O)C12CC3CC(CC(O)(C3)C1)C2)NC12CC3CC(CC(C3)C1)C2 | -12.3% (inactive)
36 | Oc1ccc(/C=N/Nc2nc(-c3ccccc3F)nc3ccccc23)c(O)c1 | 82.1% (active)
37 | COC(=O)C[C@@H]1C=C[C@@H](NC(=O)c2ccc3c(c2)OCO3)[C@@H](CO)O1 | 8.18% (inactive)
38 | C#CCOc1ccc(/C=C2/C(=O)ON=C2C)cc1OCC | 12.6% (inactive)
39 | CCOc1ccc(N(C)S(=O)(=O)c2cnc[nH]2)cc1 | -13.2% (inactive)
40 | COc1cc(/C=C2/C(=O)ON=C2C)ccc1OCc1ccccc1F | 51.4% (active)
41 | Cc1ccc(Cn2c(C)c(C(=O)NCc3ccccc3C(F)(F)F)sc2=O)cc1 | 24% (inactive)
42 | COc1ccc(OCCNC(=O)c2cc(C3CC3)nc3c2cnn3C(C)C)cc1 | 48.8% (active)
43 | Cc1ccc(S(=O)(=O)N(CC(=O)NCc2ccco2)c2ccccc2C)cc1 | 5.84% (inactive)
44 | O=C(Nc1ccccc1)c1nnsc1S(=O)(=O)c1ccc(Cl)cc1 | 59.8% (active)

Row | SMILES | inhibition
45 | C/C(=N\Nc1ccccc1)c1cccs1 | 8.01% (inactive)
46 | CC(C)(C)C1CCC(=O)N2CCC[C@]2(c2ccccc2)C1 (stereo partly drawn) | -2.31% (inactive)
47 | c1ccc(CSCCc2ccncc2)cc1 | 5.41% (inactive)
48 | COC(=O)[C@H](CC(C)C)NS(=O)(=O)c1c(F)cccc1F | -8.02% (inactive)
49 | CC(=O)OCC1(O)CC23CCC4c5ccoc5CCC4(C)C2CCC1C3 (stereo not drawn) | 13.6% (inactive)
50 | Cn1c(=O)c2ccccc2n(CC(=O)Nc2ccc3c(c2)OCCO3)c1=O | -4.86% (inactive)
51 | CCCCn1c(SCC(=O)N2CCC(C(=O)OCC)CC2)nc2cc(S(N)(=O)=O)ccc21 | -5.42% (inactive)
52 | CCOC(=O)c1c(N)c(C#N)nn1-c1ccccc1C(=O)OC | 5.89% (inactive)
53 | COc1ccc(/C=C/C(=O)OCC(=O)NC2CCCCCC2)cc1OC | -27.2% (inactive)
54 | C=CC1=CCN(S(=O)(=O)C(C)(C)C)[C@@H]1CCO | -20.8% (inactive)
55 | CCCCn1nnnc1C(c1cc2ccccc2o1)N(C)Cc1ccc(Cl)c(Cl)c1 (stereo not drawn) | -19.1% (inactive)
56 | Cc1nn(-c2ccccc2)c(C)c1NC(=O)COC(=O)c1cc(Cl)ccc1O | 68.3% (active)
57 | COC(=O)C[C@H]1C=C[C@@H](NS(=O)(=O)c2ccc(C)cc2)[C@@H](CO)O1 | -21.2% (inactive)
58 | Cc1cc(Cl)ccc1OCCCC(=O)Nc1cccc(-n2cnnn2)c1 | 53% (active)
59 | CC(C)CNC(=S)Nc1ccc(F)cc1 | 5.98% (inactive)
60 | O=C1NC[C@H](CCCCN2C[C@H](Cc3ccc(O)cc3)N(CCc3ccccc3)C(=O)C2=O)N(CCc2ccccc2)C1=O | 5.71% (inactive)
61 | CC(C)c1cc(Cn2c3ccccc3c(=O)n2C(C)Cn2cc(C3CC3)nn2)on1 (stereo not drawn) | -16% (inactive)
62 | COc1cccc(N(C(=O)C2COc3ccccc3O2)C(C(=O)NC2CCCCC2)c2ccc(O)cc2)c1 (stereo not drawn) | -14.6% (inactive)
63 | Cc1cccc(C)c1NC(=O)CNC(=O)C1CCCC1 | 100% (active)
64 | Fc1ccc2[nH]c3c(N4CCSCC4)ncnc3c2c1 | 64.4% (active)
65 | Cc1ccc2nc(-c3ccncc3)cc(C(=O)Nc3ccc(OC(F)F)cc3)c2c1 | -4.36% (inactive)
66 | O=C(c1ccc(Cl)cc1)n1cnc2ccccc21 | -8.66% (inactive)

Row | SMILES | inhibition
67 | CC(C)NC(=O)N1Cc2cc(C(=O)NCC(F)(F)F)nc(-c3cccc(-c4cc5ccccc5o4)c3)c2[C@@H]1CCO | 51.9% (active)
68 | CCC(C)CN1C(=O)CN(S(C)(=O)=O)CC1(C)C(=O)Nc1ccc2c(c1)OCCO2 (stereo not drawn) | -7.39% (inactive)
69 | COC(=O)c1ccc(Oc2nc(Nc3ccc(F)cc3)nc(N3CCCC3)n2)cc1 | -16.1% (inactive)
70 | CC(C)n1ncc2c(C(=O)NCc3ccccc3CN(C)C)cc(C3CC3)nc21 | -19.6% (inactive)
71 | COc1ccc(CCNC2=C(Cl)C(=O)N(Cc3ccccc3)C2=O)cc1OC | 63% (active)
72 | COc1cccc(N2CCN(C(=O)Nc3ccc4c(c3)NC(=O)CO4)CC2)c1 | 11.5% (inactive)
73 | O=C(COC(=O)Cc1ccccc1F)NCCc1ccccc1 | 72.9% (active)
74 | CCOc1ccc(-n2cnc3c(=O)[nH]c(N)nc32)cc1 | 0.45% (inactive)
75 | NC(Cc1ccccc1)c1csc(Nc2cc(Oc3ccccc3)ncn2)n1 (stereo not drawn) | 49.7% (active)
76 | COc1ccc(CCNc2nc(C)cc(C)n2)cc1OC | -1.79% (inactive)
77 | CC(=N\NC(=O)c1cc(Br)ccc1O)/C(=N/O)C(=O)Nc1ccccc1 | -8.22% (inactive)
78 | O=C(NCCc1ccc(Cl)cc1)C1CCCN1C(=O)NCc1ccccc1 (stereo not drawn) | -9.56% (inactive)
79 | N#Cc1ccc(OCCCN2CCC(C(O)(c3ccccc3)c3ccccc3)CC2)c(F)c1 | 18.2% (inactive)
80 | Cc1cccc(C(=O)Nc2ccc(C(=O)/C=C/c3cccs3)cc2)c1 | 59.9% (active)
81 | COc1ccc(NC(=O)CN(C)C(=O)c2cc(C)oc2C)cc1 | -28% (inactive)
82 | COc1ccc(-c2cc(C(=O)N(C)CC(=O)Nc3ccccc3Cl)c3ccccc3n2)cc1OC | 73.2% (active)
83 | C=CCC[C@@H](Cc1ccc(F)cc1)C(=O)OC[C@H](Cc1c[nH]c2ccccc12)NC(=O)[C@@H](CC=C)CC(=O)N(CCO)Cc1ccccc1 | 38.4% (inactive)
84 | CCN(CC(=O)Nc1c(F)cccc1F)C(=O)Cc1cccs1 | -22.6% (inactive)
85 | COc1ccc(CCNC(=O)c2ccccc2-c2ccccc2C(=O)O)cc1OC | -6.06% (inactive)
86 | Nc1c(C(=O)Nc2ccc3c(c2)OCCO3)nnn1Cc1ccccc1 | 10.6% (inactive)
87 | C=CCC[C@H](CCCCC)OC(=O)/C=C/[C@H](O)[C@@H](O)C[C@@H](O)CC=C | -19.3% (inactive)
88 | COc1ccc(-n2nc(C(=O)NCC(=O)N3CCC(C(N)=O)CC3)c3ccccc3c2=O)cc1OC | 1.2% (inactive)
